Source: PubChem BioAssay
This is a sample that favours compounds with a hit; in the whole collection about 1.3% have one here.
CHT allo act: allosterically activates the human high affinity choline transporter. Q9GZV3. CHT-expressing cells, membrane potential dye, choline EC20; active compounds read high; LV-AA mutant CHT in HEK293 cells. B-score at 10 µM. actives 0.49% (n = 310,000);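 active means initial fluorescence not abnormally high and integrated response B-score, plate-corrected, over 3 SD above library mean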
procasp7 counter: counter-screen: procaspase-7 (human) activation. P55210. recombinant procaspase-7, Ac-DEVD-pNA absorbance 405 nm; D23A/D198A/D206A triple mutant, cannot self-cleave; scale: DMSO 0, 5 µM enzyme 100. activation, % at 8.5 µM. actives 0.093% (n = 330,000). AID 463210;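 active means percent activation above the screen-wide mean plus 3 SD, cut at about 25% in these data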
Target sequence (P55210 whole entry D23A/D198A/D206A): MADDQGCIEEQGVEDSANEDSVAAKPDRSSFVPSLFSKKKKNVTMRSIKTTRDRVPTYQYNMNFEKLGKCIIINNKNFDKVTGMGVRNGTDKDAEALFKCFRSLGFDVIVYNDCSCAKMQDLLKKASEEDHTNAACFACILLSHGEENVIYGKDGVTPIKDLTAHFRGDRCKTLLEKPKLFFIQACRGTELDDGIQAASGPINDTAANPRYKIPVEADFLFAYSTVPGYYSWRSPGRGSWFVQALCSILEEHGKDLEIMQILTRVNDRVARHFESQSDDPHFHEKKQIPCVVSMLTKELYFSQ
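Material: Procaspase-7 triple mutant (PC-7 D3A) | Quantity: 2 µM procaspase-7 mutant as dispensed | Reagent: DEVD-pNA substrate | Times: 1 h preincubation, 2 h reaction | Technique: 405 nm absorbance of p-nitroaniline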
proCasp3 act: activates human procaspase-3; P42574; recombinant procaspase-3 D3A, Ac-DEVD-pNA absorbance 405 nm; activation, % at 8.5 µM; actives 0.11% (n = 330,000); AID 463141;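 active means activation above the mean of all tested compounds plus 3 SD, cut at about 21% in these data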;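 further: 0% = DMSO alone and 100% = DMSO wells spiked with extra 5 µM PC-3 D3A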
Target sequence (P42574 whole entry D9A/D28A/D175A): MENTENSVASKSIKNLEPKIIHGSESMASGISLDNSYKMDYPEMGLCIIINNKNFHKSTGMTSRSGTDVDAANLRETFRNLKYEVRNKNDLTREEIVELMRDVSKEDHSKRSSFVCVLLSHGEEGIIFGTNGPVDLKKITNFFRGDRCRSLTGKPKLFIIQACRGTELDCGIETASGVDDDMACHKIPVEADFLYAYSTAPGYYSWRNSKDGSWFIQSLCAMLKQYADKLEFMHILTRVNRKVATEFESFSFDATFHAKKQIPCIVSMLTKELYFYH
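Compound: 8.5 µM single point, 0.8% DMSO / Material: Autoprocessing-dead procaspase-3 D3A mutant enzyme / Timing: 1 h preincubation plus 2 h reaction at 25 °C / Medium: Zinc-free HEPES/NaCl buffer with 0.01% Triton X-100 at pH 7.4 / Technique: 405 nm absorbance of p-nitroaniline, reads at 0 and 120 min / Repeats: one well per compound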
CHT block: inhibitors of human choline transporter CHT | Q9GZV3 | CHT-expressing cells, membrane potential dye, choline response; active compounds read low | B-score at 10 µM | actives 0.86% (n = 310,000);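 active means B-score over 3 SD under the library average, and starting fluorescence ratio not unusually high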;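 further: choline stimulus applied at its EC90 after an EC20 pre-addition; B-score computed on integrated fluorescence ratio after choline addition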
CHT activ conf: confirmation of human choline transporter (CHT) activators; shares compounds with CHT allo act; CHT-expressing cells, membrane potential dye fluorescence (FDSS); % of choline EC20–EC90 response window; HEK293 expressing CHT LV-AA mutant; choline added at its EC20; activation, % at 10 µM; actives 91% (n = 2,500); AID 504833;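 active means primary screen active, with duplicate mean activation above negative control mean plus 3 SD, cut at about 11% in these data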
HEK293 MP dye: activity in parental HEK293 cells lacking CHT; shares compounds with CHT allo act; membrane potential dye fluorescence (FDSS); measured after EC20 choline addition; ratio readout change at 10 µM, hits read low; actives 62% (n = 2,500);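 active means duplicate-averaged ratio beyond 3 SD from buffer wells, up or down, though filed actives are nearly all decreases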
An asterisk follows results filed as active.

Results for C=CCOC(=O)C1=C[C@@H](c2ccc(Br)cc2)[C@H](CCCO)[C@@H](OCC)O1 ?
CHT allo act: 6.7*; procasp7 counter: -1; proCasp3 act: -1; CHT block: inactive; CHT activ conf: 25*; HEK293 MP dye: inactive

How did O=C(NC1CC2CCC(C1)N2Cc1ccco1)c1ccccc1 (stereo not given) do in these assays?
CHT allo act: 7.7*; procasp7 counter: -2; proCasp3 act: 7; CHT block: inactive; CHT activ conf: 2; HEK293 MP dye: inactive

How did Cc1ccc(C(=O)C[n+]2cccc3cc(C)ccc32)cc1 do in these assays?
CHT allo act: inactive; procasp7 counter: -10; proCasp3 act: -2; CHT block: inactive; CHT activ conf: 38*; HEK293 MP dye: -35*

Results for CC1(c2ccc3ccccc3c2)NC(=O)N(CC(=O)Nc2ncccc2O)C1=O (stereo not given) ?
procasp7 counter: -4; proCasp3 act: -4

How did Cc1cccn2c(=O)c3cc(C(=O)NCc4ccco4)c(=N)n(CCc4ccccc4)c3nc12 do in these assays?
CHT allo act: inactive; procasp7 counter: -13; proCasp3 act: -18; CHT block: inactive; CHT activ conf: 22*; HEK293 MP dye: -31*

Results for COc1cc(/C=C2/S/C(=N/S(=O)(=O)c3ccccc3)NC2=O)c([N+](=O)[O-])cc1OC ?
CHT allo act: inactive; procasp7 counter: 3; proCasp3 act: 0; CHT block: inactive

What do the screens show for `O=C(c1ccco1)N1CCC(c2nc3ccccc3[nH]2)CC1`?
CHT allo act: inactive; procasp7 counter: 3; proCasp3 act: -4; CHT block: inactive

What do the screens show for `CN(C)CCCn1c(NCc2ccc3c(c2)OCO3)nc2ccccc21`?
CHT allo act: inactive; procasp7 counter: -5; proCasp3 act: 3; CHT block: inactive; CHT activ conf: 35*; HEK293 MP dye: -50*

What do the screens show for `O=C(CN(C(=O)CCC(=O)Nc1nccs1)c1ccc(F)cc1)NCc1ccc(F)cc1`?
CHT allo act: inactive; procasp7 counter: -1; proCasp3 act: -3; CHT block: inactive

How did Cc1cccc(N2CCN(C(c3ccncc3)c3nnnn3C(C)(C)C)CC2)c1C (stereo not given) do in these assays?
CHT allo act: inactive; procasp7 counter: 8; proCasp3 act: 1; CHT block: inactive; CHT activ conf: 29*; HEK293 MP dye: inactive

What do the screens show for `CCOc1ccc(/C=C/C(=O)OC(C)C(=O)NC2CCCCC2C)cc1OC` (stereo not given)?
CHT allo act: inactive; procasp7 counter: 8; proCasp3 act: -4; CHT block: inactive

How did NNC(=O)c1ccc(-c2cccc([N+](=O)[O-])c2)o1 do in these assays?
CHT allo act: inactive; procasp7 counter: 11; proCasp3 act: -8; CHT block: inactive; CHT activ conf: 15*; HEK293 MP dye: -23*

How did Cc1cccc2nc(-c3ccco3)oc(=O)c12 do in these assays?
CHT allo act: inactive; procasp7 counter: -10; proCasp3 act: -4; CHT block: inactive

How did CC(=O)CCc1ccc(OCCCCN2CCC(Cc3ccccc3)CC2)cc1 do in these assays?
CHT allo act: inactive; procasp7 counter: 4; proCasp3 act: -4; CHT block: inactive; CHT activ conf: 15*; HEK293 MP dye: -26*

What do the screens show for `Cc1ccc([N+](=O)[O-])c(C(=O)N/N=C/c2cccnc2)c1`?
CHT allo act: inactive; procasp7 counter: 6; proCasp3 act: 9; CHT block: inactive; CHT activ conf: 61*; HEK293 MP dye: -41*

How did CC1CCN(Cc2c(C(=O)N/N=C/c3ccc(C(C)(C)C)cc3)nnn2-c2nonc2N)CC1 do in these assays?
CHT allo act: 7*; procasp7 counter: 10; proCasp3 act: 7; CHT block: inactive; CHT activ conf: 14*; HEK293 MP dye: inactive

Results for CCN(CC)CCCNC(=S)N1CCC(c2nc3ccccc3[nH]2)CC1 ?
CHT allo act: inactive; procasp7 counter: 8; proCasp3 act: 2; CHT block: inactive

Results for CN(C)c1ccc(-c2n(C)c3ccccc3[n+]2C)cc1 ?
CHT allo act: 8.3*; procasp7 counter: 3; proCasp3 act: 2; CHT block: inactive; CHT activ conf: 64*; HEK293 MP dye: -51*

Results for COc1ccc(/C=C2/CCc3ccccc3C2=O)cc1OC ?
CHT allo act: inactive; procasp7 counter: 3; proCasp3 act: 3; CHT block: inactive

Results for CC1CCCCN1CCCNC(=O)CN1C(=O)CSc2ccc(S(=O)(=O)N3CCOCC3)cc21 (stereo not given) ?
CHT allo act: inactive; procasp7 counter: 9; proCasp3 act: -6; CHT block: inactive

What do the screens show for `CC1(NC(=O)c2cc(Cl)nc3ccccc23)CCS(=O)(=O)C1` (stereo not given)?
procasp7 counter: 0; proCasp3 act: 4

Results for CC(C)CN(C(=O)c1ccc([N+](=O)[O-])s1)c1c(N)n(Cc2ccccc2)c(=O)[nH]c1=O ?
CHT allo act: inactive; procasp7 counter: 2; proCasp3 act: 8; CHT block: inactive

What do the screens show for `Cc1cc(Cn2ccnc2)c(C)cc1Cn1ccnc1`?
CHT allo act: inactive; procasp7 counter: 0; proCasp3 act: 10; CHT block: inactive; CHT activ conf: 45*; HEK293 MP dye: -41*

Results for COc1ccc(C(=O)N2CCCCCCC2)cc1OC1CCN(C(C)C)CC1 ?
CHT allo act: inactive; procasp7 counter: 2; proCasp3 act: 7; CHT block: inactive

Results for COC(=O)c1ccccc1NC(=O)CSc1nc(NC(=O)c2ccccc2)c2c(C)c(C)oc2n1 ?
CHT allo act: 8.4*; procasp7 counter: 4; proCasp3 act: -8; CHT block: inactive; CHT activ conf: 2; HEK293 MP dye: inactive

Results for CC(NC(=O)/C(C#N)=C/c1ccco1)c1ccccc1 (stereo not given) ?
CHT allo act: inactive; procasp7 counter: 7; proCasp3 act: 3; CHT block: inactive

Results for CSc1cccc(NC(=O)c2cccc3cccnc23)c1 ?
CHT allo act: inactive; procasp7 counter: -5; proCasp3 act: 2; CHT block: inactive

Results for CSc1nc(NCCCO)c2c3c(sc2n1)CN(C)CC3 ?
CHT allo act: inactive; procasp7 counter: 6; proCasp3 act: -5; CHT block: inactive; CHT activ conf: 41*; HEK293 MP dye: -47*

Results for Cc1ccc(NC(=O)CSc2nc3ccccc3c(=O)n2CCCN2CCCCC2)cc1Cl ?
CHT allo act: inactive; procasp7 counter: 3; proCasp3 act: 1; CHT block: inactive
